The values below come from article PMC4704638 (Brazilian Journal of Microbiology, 2015).

This experiment has as its system Streptomyces canarius L-glutaminase. The experiment can be described thus: ammonia release, Lineweaver-Burk plot. The class given is biochemical. The following applies: read-out: Km (mmol ^-1); 10-100 mM substrate. The method, boiled down:
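Purified enzyme (ammonium sulphate 50-80% cut, dialysis, DEAE-cellulose; 132.2 U/mg protein) in potassium phosphate buffer pH 8 with L-glutamine, L-asparagine or L-aspartic acid, each separately at 10-100 mM, under standard assay conditions. Deaminating activity read as liberated NH3, expressed as µmol per min per mg protein. Km and Vmax from Lineweaver-Burk fit of 1/S versus 1/activity.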

For orientation: Km means the substrate concentration at which the rate is half of its maximum. Regarding `NC(=O)C[C@H](N)C(=O)O` [L-asparagine], the Km worked out at 137 µM.

Regarding `N[C@@H](CC(=O)O)C(=O)O` [L-aspartic acid], the Michaelis-Menten constant (Km) was 5380 µM. With `NC(=O)CC[C@H](N)C(=O)O` [L-glutamine] the figure was 129 µM.
